# System: U2OS
# Test: Multiplex assay against U2OS
# Type: toxicity, cell-based
# Conditions: human
# How it was run: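 Compound was added to live cells that had been stained at seeding with Hoechst33342, BioTracker Green Microtubule Cytoskeleton Dye, MitoTracker Red and Annexin V Alexa Fluor 680, and imaging followed on a CQ1 microscope at 37°C and 5% CO2. CellPathfinder machine-learning gating divided cells into Hoechst high-intensity objects or normal cells, normal cells into healthy, pyknosed or fragmented nuclei, and pyknosed cells into mitotic or apoptotic. Tubulin, mitochondrial-mass and membrane-permeability phenotypes are per cents of healthy-nucleus cells.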
# [1] = 12 h, 1 µM, compound concentration 1 uM, replicate 1
# [2] = 12 h, 1 µM, compound concentration 1 uM, replicate 2
# [3] = 12 h, 10 µM, compound concentration 10 uM, replicate 1
# [4] = 12 h, 10 µM, compound concentration 10 uM, replicate 2
# [5] = 24 h, 1 µM, compound concentration 1 uM, replicate 1
# [6] = 24 h, 1 µM, compound concentration 1 uM, replicate 2
# [7] = 24 h, 10 µM, compound concentration 10 uM, replicate 1
# [8] = 24 h, 10 µM, compound concentration 10 uM, replicate 2
# [9] = 48 h, 1 µM, compound concentration 1 uM, replicate 1
# [10] = 48 h, 1 µM, compound concentration 1 uM, replicate 2
# [11] = 48 h, 10 µM, compound concentration 10 uM, replicate 1
# [12] = 48 h, 10 µM, compound concentration 10 uM, replicate 2
smiles,measurement,setting,value
CC(C)Oc1ccccc1C(=O)Nc1ccccc1C(=O)Nc1cccc(S(=O)(=O)C(F)(F)F)c1,Population Apoptotic (%),[1],47%
same,Population Fragmented Nuclei (%),[1],14%
same,Population Healthy Nuclei (%),[1],67%
same,Population Hoechst High Intensity Objects (%),[1],11%
same,Population Membrane Permeable-Phenotype (%),[1],4%
same,Population Mitochondria Different-Phenotype (%),[1],61%
same,Population Mitotic Cells (%),[1],52%
same,Population Normal (%),[1],88%
same,Population Pyknosed Nuclei (%),[1],18%
same,Population Tubulin-Different-Phenotype (%),[1],55%
same,Total Cell Count,[1],120
same,Population Apoptotic (%),[2],33%
same,Population Fragmented Nuclei (%),[2],20%
same,Population Healthy Nuclei (%),[2],74%
same,Population Hoechst High Intensity Objects (%),[2],5%
same,Population Membrane Permeable-Phenotype (%),[2],10%
same,Population Mitochondria Different-Phenotype (%),[2],45%
same,Population Mitotic Cells (%),[2],66%
same,Population Normal (%),[2],94%
same,Population Pyknosed Nuclei (%),[2],6%
same,Population Tubulin-Different-Phenotype (%),[2],37%
same,Total Cell Count,[2],62
same,Population Apoptotic (%),[3],68%
same,Population Fragmented Nuclei (%),[3],14%
same,Population Healthy Nuclei (%),[3],61%
same,Population Hoechst High Intensity Objects (%),[3],8%
same,Population Membrane Permeable-Phenotype (%),[3],95%
same,Population Mitochondria Different-Phenotype (%),[3],61%
same,Population Mitotic Cells (%),[3],32%
same,Population Normal (%),[3],91%
same,Population Pyknosed Nuclei (%),[3],24%
same,Total Cell Count,[3],142
same,Population Apoptotic (%),[4],90%
same,Population Fragmented Nuclei (%),[4],17%
same,Population Healthy Nuclei (%),[4],71%
same,Population Hoechst High Intensity Objects (%),[4],4%
same,Population Membrane Permeable-Phenotype (%),[4],97%
same,Population Mitochondria Different-Phenotype (%),[4],92%
same,Population Mitotic Cells (%),[4],10%
same,Population Normal (%),[4],96%
same,Population Pyknosed Nuclei (%),[4],10%
same,Population Tubulin-Different-Phenotype (%),[4],100%
same,Total Cell Count,[4],53
same,Population Apoptotic (%),[5],55%
same,Population Fragmented Nuclei (%),[5],15%
same,Population Healthy Nuclei (%),[5],71%
same,Population Hoechst High Intensity Objects (%),[5],8%
same,Population Membrane Permeable-Phenotype (%),[5],2%
same,Population Mitochondria Different-Phenotype (%),[5],48%
same,Population Mitotic Cells (%),[5],44%
same,Population Normal (%),[5],91%
same,Population Pyknosed Nuclei (%),[5],13%
same,Population Tubulin-Different-Phenotype (%),[5],48%
same,Total Cell Count,[5],109
same,Population Apoptotic (%),[6],33%
same,Population Fragmented Nuclei (%),[6],21%
same,Population Healthy Nuclei (%),[6],66%
same,Population Hoechst High Intensity Objects (%),[6],7%
same,Population Membrane Permeable-Phenotype (%),[6],11%
same,Population Mitochondria Different-Phenotype (%),[6],58%
same,Population Mitotic Cells (%),[6],66%
same,Population Normal (%),[6],92%
same,Population Pyknosed Nuclei (%),[6],11%
same,Population Tubulin-Different-Phenotype (%),[6],35%
same,Total Cell Count,[6],57
same,Population Apoptotic (%),[7],74%
same,Population Fragmented Nuclei (%),[7],23%
same,Population Healthy Nuclei (%),[7],48%
same,Population Hoechst High Intensity Objects (%),[7],6%
same,Population Membrane Permeable-Phenotype (%),[7],92%
same,Population Mitochondria Different-Phenotype (%),[7],74%
same,Population Mitotic Cells (%),[7],25%
same,Population Normal (%),[7],93%
same,Population Pyknosed Nuclei (%),[7],27%
same,Population Tubulin-Different-Phenotype (%),[7],100%
same,Total Cell Count,[7],148
same,Population Apoptotic (%),[8],100%
same,Population Fragmented Nuclei (%),[8],17%
same,Population Healthy Nuclei (%),[8],56%
same,Population Hoechst High Intensity Objects (%),[8],11%
same,Population Membrane Permeable-Phenotype (%),[8],91%
same,Population Mitochondria Different-Phenotype (%),[8],94%
same,Population Mitotic Cells (%),[8],0%
same,Population Normal (%),[8],88%
same,Population Tubulin-Different-Phenotype (%),[8],98%
same,Total Cell Count,[8],55
same,Population Apoptotic (%),[9],81%
same,Population Fragmented Nuclei (%),[9],10%
same,Population Healthy Nuclei (%),[9],74%
same,Population Hoechst High Intensity Objects (%),[9],3%
same,Population Membrane Permeable-Phenotype (%),[9],4%
same,Population Mitochondria Different-Phenotype (%),[9],31%
same,Population Mitotic Cells (%),[9],18%
same,Population Normal (%),[9],96%
same,Population Pyknosed Nuclei (%),[9],14%
same,Population Tubulin-Different-Phenotype (%),[9],25%
same,Total Cell Count,[9],109
same,Population Apoptotic (%),[10],66%
same,Population Fragmented Nuclei (%),[10],22%
same,Population Healthy Nuclei (%),[10],72%
same,Population Hoechst High Intensity Objects (%),[10],7%
same,Population Membrane Permeable-Phenotype (%),[10],18%
same,Population Mitochondria Different-Phenotype (%),[10],48%
same,Population Mitotic Cells (%),[10],33%
same,Population Normal (%),[10],92%
same,Population Pyknosed Nuclei (%),[10],5%
same,Population Tubulin-Different-Phenotype (%),[10],41%
same,Total Cell Count,[10],56
same,Population Apoptotic (%),[11],77%
same,Population Fragmented Nuclei (%),[11],64%
same,Population Healthy Nuclei (%),[11],19%
same,Population Hoechst High Intensity Objects (%),[11],7%
same,Population Membrane Permeable-Phenotype (%),[11],36%
same,Population Mitochondria Different-Phenotype (%),[11],84%
same,Population Mitotic Cells (%),[11],22%
same,Population Normal (%),[11],93%
same,Population Pyknosed Nuclei (%),[11],15%
same,Population Tubulin-Different-Phenotype (%),[11],93%
same,Total Cell Count,[11],190
same,Population Apoptotic (%),[12],64%
same,Population Fragmented Nuclei (%),[12],43%
same,Population Healthy Nuclei (%),[12],38%
same,Population Hoechst High Intensity Objects (%),[12],9%
same,Population Membrane Permeable-Phenotype (%),[12],62%
same,Population Mitochondria Different-Phenotype (%),[12],75%
same,Population Mitotic Cells (%),[12],36%
same,Population Normal (%),[12],90%
same,Population Pyknosed Nuclei (%),[12],17%
same,Population Tubulin-Different-Phenotype (%),[12],98%
same,Total Cell Count,[12],64
